Where a chain is given by its changes, count along the chain named.
How the values were obtained:
[1] = target: T1, Adenosine receptor A3 (Homo sapiens) (UniProt P0DMS8); assay: Displacement of [3H]PSB11 from human A3 adenosine receptor expressed in CHO cell membranes measured after 2 hrs by scintillation spectrometric method
T1 sequence (whole entry): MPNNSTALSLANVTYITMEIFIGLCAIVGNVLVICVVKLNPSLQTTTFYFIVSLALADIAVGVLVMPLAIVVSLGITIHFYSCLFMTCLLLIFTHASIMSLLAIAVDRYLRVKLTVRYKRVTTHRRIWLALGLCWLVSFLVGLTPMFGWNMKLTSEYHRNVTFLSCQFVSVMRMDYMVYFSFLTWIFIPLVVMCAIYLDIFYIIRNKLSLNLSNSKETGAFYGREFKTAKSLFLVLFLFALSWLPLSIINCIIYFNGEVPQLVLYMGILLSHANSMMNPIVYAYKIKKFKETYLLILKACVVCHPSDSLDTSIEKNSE

[2] = target: T1, Adenosine receptor A3 (Homo sapiens); assay: Displacement of [3H]PSB11 from human A3 adenosine receptor expressed in CHO cell membranes at 10 uM measured after 2 hrs by scintillation spectrometric method relative to control
[3] = target: T1, Adenosine receptor A3 (Homo sapiens); assay: Irreversible displacement of [3H]PSB11 from human A3 adenosine receptor expressed in CHO cell membranes assessed as residual binding level at 10 times Ki incubated for 2 hrs followed by 4 times membrane washout ans subsequent [3H]PSB11 addition by scintillation spectrometric method relative to control
Outline: (§1)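 Membranes then either unwashed or washed four times by centrifugation before [3H]PSB-11 addition. Specific binding normalized to vehicle (100%); three experiments in duplicate; unpaired t test.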

[4] = system: T2, Adenosine receptor A3 (Homo sapiens), P0DMS8 [Y265F]; assay: (§2) Displacement of [3H]PSB11 from human A3 adenosine receptor Y265F (7.36) mutant transiently expressed in CHOK1 cell membranes assessed as residual binding level at 10 times IC50 measured after 2 hrs by scintillation spectrometric method
T2 sequence (whole entry): T1 sequence (whole entry) with Y265F
Outline: (§3)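 Membranes then either unwashed or washed four times before [3H]PSB-11 exposure. Binding normalized to vehicle (100%); three experiments in duplicate.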

[5] = system: T2, Adenosine receptor A3 (Homo sapiens), P0DMS8 [Y265F]; assay: as §2, with “incubated for” for “measured after”, “hrs followed by 4 times membrane washout and subsequent [3H]PSB11 addition” for “hrs”; outline: as §3
[6] = target: T1, Adenosine receptor A3 (Homo sapiens); assay: Displacement of [3H]PSB11 from human A3 adenosine receptor expressed in CHO cell membranes by scintillation spectrometric method; conditions: TDE = time-dependent effect
Outline: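 CHO membranes stably expressing hA3AR (15 µg) in 50 mM Tris-HCl, 5 mM MgCl2, 0.01% CHAPS, 1 mM EDTA, pH 7.4, with ~10 nM [3H]PSB-11 and six competitor concentrations, 120 min at 25 °C. Nonspecific binding defined with 100 µM NECA. Filtration, then scintillation counting; one-site fit, Cheng-Prusoff Ki; three experiments in duplicate.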

[7] = target: T1, Adenosine receptor A3 (Homo sapiens); assay: Irreversible displacement of [3H]PSB11 from human A3 adenosine receptor expressed in CHO cell membranes assessed as residual binding level at 10 times Ki measured after 2 hrs by scintillation spectrometric method relative to control; outline: as §1
[8] = target: T3, Adenosine receptor A2b (Homo sapiens) (UniProt P29275); assay: Displacement of [3H]PSB-603 from human A2B adenosine receptor expressed in CHO cell membranes at 1 uM measured after 2 hrs by scintillation spectrometric method relative to control
T3 sequence (whole entry): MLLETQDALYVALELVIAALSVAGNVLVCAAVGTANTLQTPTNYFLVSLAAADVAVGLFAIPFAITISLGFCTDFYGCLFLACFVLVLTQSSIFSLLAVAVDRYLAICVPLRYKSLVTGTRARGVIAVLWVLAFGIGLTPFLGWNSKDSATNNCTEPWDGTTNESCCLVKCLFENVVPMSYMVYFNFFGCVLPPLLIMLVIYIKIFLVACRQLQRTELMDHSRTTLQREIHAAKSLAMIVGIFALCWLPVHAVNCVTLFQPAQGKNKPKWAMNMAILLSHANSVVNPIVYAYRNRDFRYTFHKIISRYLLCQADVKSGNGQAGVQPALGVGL

[9] = target: T1, Adenosine receptor A3 (Homo sapiens); assay: Displacement of [3H]PSB11 from human A3 adenosine receptor transiently expressed in CHOK1 cell membranes measured after 2 hrs by scintillation spectrometric method
Outline: (§4)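 CHO-K1 cells transfected by PEI (3:1, 20 µg DNA/dish) with WT or Y265F7.36 hA3AR, then given 5 mM sodium butyrate for 24 h before membrane preparation.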

[10] = system: T2, Adenosine receptor A3 (Homo sapiens), P0DMS8 [Y265F]; assay: Displacement of [3H]PSB11 from human A3 adenosine receptor Y265F (7.36) mutant transiently expressed in CHOK1 cell membranes measured after 2 hrs by scintillation spectrometric method; outline: as §4
Adenosine receptor A3 [11] = target: T4, Adenosine receptor A3 (Homo sapiens, UniProt P0DMS8); assay: Irreversible displacement of [3H]PSB11 from human A3 adenosine receptor expressed in CHO cell membranes measured up to 240 mins by scintillation spectrometric method; conditions: in the assay text read “Displacement” for “Irreversible displacement”
T4 sequence (P0DMS8 whole entry): T1 sequence (whole entry)
Outline: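 Bound radioligand sampled at time points up to 240 min, then filtered and counted. Competitor kon (k3) and koff (k4) obtained by Motulsky–Mahan fitting, using [3H]PSB-11 k1 and k2 from earlier work.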

[12] = target: T1, Adenosine receptor A3 (Homo sapiens); assay: Reversible displacement of [3H]PSB11 from human A3 adenosine receptor expressed in CHO cell membranes assessed as residual binding level at 10 times Ki measured after 2 hrs by scintillation spectrometric method relative to control
Outline: (§5)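 Samples then either taken unwashed or put through four centrifugation wash cycles before exposure to [3H]PSB-11. Remaining specific binding was normalized to vehicle (100%). Three experiments in duplicate; unpaired t test.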

[13] = target: T1, Adenosine receptor A3 (Homo sapiens); assay: Reversible displacement of [3H]PSB11 from human A3 adenosine receptor expressed in CHO cell membranes assessed as residual binding level at 10 times Ki incubated for 2 hrs followed by 4 times membrane washout and subsequent [3H]PSB11 addition by scintillation spectrometric method relative to control; outline: as §5
Adenosine receptor A3 [14] = target: T4, Adenosine receptor A3; assay: Competitive surmountable antagonist activity at human A3 adenosine receptor expressed in CHO cell membranes assessed as inhibition of 2-Cl-IB-MECA-induced [35S]-GTPgammaS binding preincubated for 60 mins followed by 2-Cl-IB-MECA and [35S]-GTPgammaS addition and measured after 30 mins; assay type: functional; conditions: read-out: pA2 (converted)
Adenosine receptor A3 [15] = target: T4, Adenosine receptor A3; assay: Competitive surmountable antagonist activity at human A3 adenosine receptor expressed in CHO cell membranes assessed as inhibition of 2-Cl-IB-MECA-induced [35S]-GTPgammaS binding measured after 30 mins; assay type: functional; conditions: read-out: pA2 (converted)

Compound: CCCn1c(=O)c2c(nc3cc(OC)ccn32)n(CCNC(=O)c2cccc(S(=O)(=O)F)c2)c1=O
- inhibition [1]: Dose-dependent effect
- inhibition [2]: 18%

Compound: CCCn1c(=O)c2c(nc3cc(OC)ccn32)n(CCCCNC(=O)c2ccc(S(=O)(=O)F)cc2)c1=O
- inhibition [1]: Dose-dependent effect

Compound: CCCn1c(=O)c2c(nc3cc(OC)ccn32)n(CCCCNC(=O)c2cccc(S(=O)(=O)F)c2)c1=O
- inhibition [1]: Dose-dependent effect

Compound: CCCn1c(=O)c2c(nc3cc(OC)ccn32)n(CCCNC(=O)c2ccc(S(=O)(=O)F)cc2)c1=O
- inhibition [1]: Dose-dependent effect
- Activity [3]: 8.7%
- Activity [4]: 7.2%
- Activity [5]: 91%
- inhibition [6]: Tde
- Activity [7]: 11.3%

Compound: CCCn1c(=O)c2c(nc3cc(OC)ccn32)n(CCCCOC(=O)c2ccc(S(=O)(=O)F)cc2)c1=O
- inhibition [1]: Dose-dependent effect

Compound: CCCn1c(=O)c2c(nc3cc(OC)ccn32)n(CCCNC(=O)c2cccc(S(=O)(=O)F)c2)c1=O
- inhibition [1]: Dose-dependent effect

Compound: CCCn1c(=O)c2c(nc3cc(OC)ccn32)n(CCOC(=O)c2ccc(S(=O)(=O)F)cc2)c1=O
- inhibition [1]: Dose-dependent effect

Compound: CCCn1c(=O)c2c(nc3cc(OC)ccn32)n(CCOC(=O)c2cccc(S(=O)(=O)F)c2)c1=O
- inhibition [1]: Dose-dependent effect

Compound: CCCn1c(=O)c2c(nc3cc(OC)ccn32)n(CCCNC(=O)c2ccc(S(C)(=O)=O)cc2)c1=O
- inhibition [1]: Dose-dependent effect
- inhibition [8]: 0%
- pIC50(app) [9]: 5.9
- pIC50(app) [10]: 6.1
- Ki (Adenosine receptor A3 [11]): 525 nM
- Activity [12]: 19.8%
- Activity [13]: 97.6%
- Kb (Adenosine receptor A3 [14]): 1260 nM
- Kb (Adenosine receptor A3 [15]): 631 nM

Compound: CCCn1c(=O)c2c(nc3cc(OC)ccn32)n(CCNC(=O)c2ccc(S(=O)(=O)F)cc2)c1=O
- inhibition [1]: Dose-dependent effect
- inhibition [2]: 27%

Compound: CCCn1c(=O)c2c(nc3cc(OC)ccn32)n(CCCOC(=O)c2ccc(S(=O)(=O)F)cc2)c1=O
- inhibition [1]: Dose-dependent effect

Compound: CCCn1c(=O)c2c(nc3cc(OC)ccn32)n(CCCCOC(=O)c2cccc(S(=O)(=O)F)c2)c1=O
- inhibition [1]: Dose-dependent effect

Compound: CCCn1c(=O)c2c(nc3cc(OC)ccn32)n(CCCOC(=O)c2cccc(S(=O)(=O)F)c2)c1=O
- inhibition [1]: Dose-dependent effect
